Data: ChEMBL document CHEMBL1833887, “Synthesis and evaluation of 7-substituted 4-aminoquinoline analogues for antimalarial activity” (J Med Chem, 2011)
≈ marks a conversion by molar mass, not a printed value.

Columns and labels:
[1] = Solubility of the compound at pH 7.4 after 18 hrs by UV spectroscopic analysis; format: physicochemical; settings: buffer
In short: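 Kinetic solubility. A 10 mM stock is diluted 1:100 into PBS pH 7.4 and incubated 18 h at room temperature, then filtered; the filtrate is mixed 1:1 with 1-propanol. UV spectrum (250–500 nm) compared by AUC with a 1-propanol/PBS reference. Single experiment in triplicate.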

[2] = Permeability of the compound at pH 7.4 after 30 mins by PAMPA; format: ADME; settings: read-out: permeability
In short: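 PAMPA at pH 7.4. A 10 mM DMSO stock is diluted into system solution buffer; its UV spectrum serves as reference. Membrane painted with GIT lipid, acceptor chamber holds acceptor solution buffer. Sandwich stirred for 30 min, aqueous boundary layer set to 40. Donor and acceptor UV spectra read at 250–500 nm. Permeability coefficient from the AUCs of reference, donor and acceptor. Single experiment in triplicate.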

[3] = Dissociation constant, pKa of the compound; format: physicochemical
Plasmodium falciparum [4] = test: Antimalarial activity against chloroquine-sensitive Plasmodium falciparum 3D7 infected in human erythrocytes assessed as reduction in parasitemia after 72 hrs by spectrophotometry; format: functional, organism-based; settings: 3D7, 72 h
Plasmodium falciparum [5] = test: Antimalarial activity against chloroquine-resistant Plasmodium falciparum K1 infected in human erythrocytes assessed as reduction in parasitemia after 72 hrs by spectrophotometry; format: functional, organism-based; settings: K1, 72 h
Plasmodium falciparum [6] = test: Ratio of EC50 for chloroquine-resistant Plasmodium falciparum K1 infected in human erythrocytes to EC50 for chloroquine-sensitive Plasmodium falciparum 3D7 infected in human erythrocytes; format: functional
HepG2 = test: Cytotoxicity against human HepG2 cells assessed as intracellular ATP level after 72 hrs by Celltiter-Glo luminescent assay; format: cell-based; settings: HepG2, 72 h
[7] = Ratio of EC50 for human HepG2 cells to EC50 for Plasmodium falciparum 3D7 infected in human erythrocytes
[8] = Ratio of EC50 for human HepG2 cells to EC50 for Plasmodium falciparum K1 infected in human erythrocytes

Structure (SMILES)	solubility at 18 h [1]	Papp at 0.5 h [2]	pKa [3]	EC50 (Plasmodium falciparum [4])	EC50 (Plasmodium falciparum [5])	Ratio EC50 (Plasmodium falciparum [6])	EC50 (HepG2)	Ratio EC50 [7]	Ratio EC50 [8]
COc1cccc(CNCCCNc2ccnc3cc(-c4ccc(C(F)(F)F)cc4)ccc23)c1O	32 µM (≈ 15.4 µg/mL)	237 ×10⁻⁶ cm/s	9.47	13 nM	24 nM	1.8	2210 nM	166.2	91
COc1ccc(-c2ccc3c(NCCCNCc4ccc5c(c4)OCO5)ccnc3c2)cc1	32 µM (≈ 14.1 µg/mL)	237 ×10⁻⁶ cm/s	9.47	29 nM	26 nM	0.9	5630 nM	192.9	218.3
c1cc(NCCCNCc2ccc3c(c2)OCO3)c2ccc(Cc3ccc4c(c3)OCO4)cc2n1	32 µM (≈ 15 µg/mL)	237 ×10⁻⁶ cm/s	9.47	26 nM	27 nM	1	4790 nM	185	178.8
COc1ccc(-c2ccc3c(NCCCNCc4cc(F)ccc4OC)ccnc3c2)cc1	32 µM (≈ 14.3 µg/mL)	237 ×10⁻⁶ cm/s	9.47	96 nM	29 nM	0.3	5960 nM	62.1	205.5
c1ccc(-c2ccc3c(NCCCNCc4ccc5c(c4)OCO5)ccnc3c2)cc1	32 µM (≈ 13.2 µg/mL)	237 ×10⁻⁶ cm/s	9.47	17 nM	29 nM	1.7	4070 nM	234	138.9
Fc1ccc(-c2ccc3c(NCCCNCc4ccc5c(c4)OCO5)ccnc3c2)cc1	32 µM (≈ 13.7 µg/mL)	237 ×10⁻⁶ cm/s	9.47	18 nM	35 nM	2	8770 nM	495.4	252
COc1ccc(F)cc1CNCCCNc1ccnc2cc(-c3ccccc3)ccc12	32 µM (≈ 13.3 µg/mL)	237 ×10⁻⁶ cm/s	9.47	11 nM	45 nM	4.2	2960 nM	276.4	66.3
c1coc(CNCCCNc2ccnc3cc(Cc4ccc5c(c4)OCO5)ccc23)c1	32 µM (≈ 13.3 µg/mL)	237 ×10⁻⁶ cm/s	9.47	19 nM	46 nM	2.4	6500 nM	340.2	142.2
COc1cccc(CNCCCNc2ccnc3cc(Cc4ccc5c(c4)OCO5)ccc23)c1O	32 µM (≈ 15.1 µg/mL)	237 ×10⁻⁶ cm/s	9.47	8 nM	50 nM	6	1140 nM	135.4	22.7
Fc1ccc(-c2ccc3c(NCCCNCc4ccco4)ccnc3c2)cc1	32 µM (≈ 12 µg/mL)	237 ×10⁻⁶ cm/s	9.47	32 nM	69 nM	2.1	7760 nM	240.4	113.2
COc1ccc(-c2ccc3c(NCCCNCc4cccc(OC)c4O)ccnc3c2)cc1	32 µM (≈ 14.2 µg/mL)	237 ×10⁻⁶ cm/s	9.47	13 nM	78 nM	6	1600 nM	122.9	20.6
COc1ccc(F)cc1CNCCCNc1ccnc2cc(-c3ccc(C(F)(F)F)cc3)ccc12	32 µM (≈ 15.5 µg/mL)	237 ×10⁻⁶ cm/s	9.47	54 nM	89 nM	1.7	5190 nM	96.8	58.4
COc1ccc(F)cc1CNCCCNc1ccnc2cc(-c3ccc(F)cc3)ccc12	32 µM (≈ 13.9 µg/mL)	237 ×10⁻⁶ cm/s	9.47	18 nM	97 nM	5.5	770 nM	44	7.9
FC(F)(F)c1ccc(-c2ccc3c(NCCCNCc4ccc5c(c4)OCO5)ccnc3c2)cc1	32 µM (≈ 15.3 µg/mL)	237 ×10⁻⁶ cm/s	9.47	25 nM	98 nM	3.9	1890 nM	74.5	19.2
c1ccc(-c2ccc3c(NCCCNCc4ccco4)ccnc3c2)cc1	32 µM (≈ 11.4 µg/mL)	237 ×10⁻⁶ cm/s	9.47	20 nM	128 nM	6.3	5920 nM	291.6	46.4
COc1cccc(CNCCCNc2ccnc3cc(-c4cc(C(F)(F)F)cc(C(F)(F)F)c4)ccc23)c1O	32 µM (≈ 17.6 µg/mL)	237 ×10⁻⁶ cm/s	9.47	29 nM	209 nM	7.2	940 nM	32.4	4.5
FC(F)(F)c1ccc(-c2ccc3c(NCCCNCc4ccco4)ccnc3c2)cc1	32 µM (≈ 13.6 µg/mL)	237 ×10⁻⁶ cm/s	9.47	20 nM	223 nM	11	3470 nM	171	15.5
CC(C)(C)c1ccc(-c2ccc3c(NCCCNCc4ccco4)ccnc3c2)cc1	32 µM (≈ 13.2 µg/mL)	237 ×10⁻⁶ cm/s	9.47	704 nM	325 nM	0.5	3150 nM	4.5	9.7
COc1cccc(CNCCCNc2ccnc3cc(-c4ccc(C(C)(C)C)cc4)ccc23)c1O	32 µM (≈ 15 µg/mL)	237 ×10⁻⁶ cm/s	9.47	251 nM	418 nM	1.7	690 nM	2.8	1.7
CC(C)(C)c1ccc(-c2ccc3c(NCCCNCc4ccc5c(c4)OCO5)ccnc3c2)cc1	32 µM (≈ 15 µg/mL)	237 ×10⁻⁶ cm/s	9.47	223 nM	490 nM	2.2	1370 nM	6.2	2.8
c1ccc2c(-c3ccc4c(NCCCNCc5ccc6c(c5)OCO6)ccnc4c3)cccc2c1	32 µM (≈ 14.8 µg/mL)	237 ×10⁻⁶ cm/s	9.47	598 nM	538 nM	0.9	6570 nM	11	12.2
FC(F)(F)c1cc(-c2ccc3c(NCCCNCc4ccc5c(c4)OCO5)ccnc3c2)cc(C(F)(F)F)c1	32 µM (≈ 17.5 µg/mL)	237 ×10⁻⁶ cm/s	9.47	284 nM	604 nM	2.1	1160 nM	4.1	1.9
